The text below walks through data of ChEMBL document CHEMBL2046281, “Pre-steady state kinetic analysis of cyclobutyl derivatives of 2'-deoxyadenosine 5'-triphosphate as inhibitors of HIV-1 reverse transcriptase” (Bioorg Med Chem Lett, 2012).

Assay [1] addresses Human immunodeficiency virus type 1 reverse transcriptase (Human immunodeficiency virus 1) (UniProt Q72547). The assay is described as follows: Binding affinity to wild type HIV1 reverse transcriptase assessed as compound incorporation in presence of 50 nM primer template and 10 mM MgCl2 by pre-steady state kinetics study. An outline of the steps: (§1)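 Pre-steady-state single-nucleotide incorporation by HIV-1 RT (wild type or K65R), 250 nM active-site enzyme, elongating a radiolabeled DNA/DNA primer-template (50 nM) that carries the primer binding site and its complementary sequence. Reactions contained 10 mM MgCl2 and varied nucleotide concentrations. kpol and Kd were derived, and incorporation efficiency was reported in s-1 µM-1.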

The target of assay [2] is Human immunodeficiency virus type 1 reverse transcriptase (Human immunodeficiency virus 1, UniProt Q72547). The assay is described as follows: Binding affinity to wild type HIV1 reverse transcriptase by pre-steady state kinetics study. In outline: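 Pre-steady-state single-nucleotide incorporation by wild-type HIV-1 RT (250 nM active sites) into a radiolabeled DNA/DNA primer-template (50 nM) carrying the primer binding site and its complementary sequence. Reactions contained 10 mM MgCl2 and varied nucleotide concentrations. kpol and Kd were taken from the primer elongation data.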

Assay [3] deals with Human immunodeficiency virus type 1 reverse transcriptase (Human immunodeficiency virus 1), Q72547 [K65R]. The assay is described as follows: Inhibition of HIV1 reverse transcriptase K65R mutant assessed as compound incorporation efficiency in presence of 50 nM primer template and 10 mM MgCl2 by pre-steady state kinetics study. In outline: as §1
The target in assay [4] is Human immunodeficiency virus type 1 reverse transcriptase (Human immunodeficiency virus 1, UniProt Q72547, K65R). The assay can be described thus: Binding affinity to HIV1 reverse transcriptase K65R mutant by pre-steady state kinetics study. An outline of the steps:
as §1

In assay [5] the test system is Human immunodeficiency virus type 1 reverse transcriptase (Human immunodeficiency virus 1), Q72547 [K65R]. The assay is described as follows: Binding affinity to HIV1 reverse transcriptase K65R mutant assessed as compound incorporation in presence of 50 nM primer template and 10 mM MgCl2 by pre-steady state kinetics study. An outline of the steps:
as §1

For assay [6], the target named is Human immunodeficiency virus type 1 reverse transcriptase (Human immunodeficiency virus 1) (UniProt Q72547). The assay is described as follows: Inhibition of wild type HIV1 reverse transcriptase assessed as compound incorporation efficiency in presence of 50 nM primer template and 10 mM MgCl2 by pre-steady state kinetics study. An outline of the steps:
as §1

The target is the same in assay [7]. The assay can be described thus: Discrimination index, ratio of incorporation efficiency of dATP to incorporation efficiency of compound for wild type HIV1 reverse transcriptase.
The test system of assay [8] is Human immunodeficiency virus type 1 reverse transcriptase (Human immunodeficiency virus 1), Q72547 [K65R]. The assay is described as follows: Discrimination index, ratio of incorporation efficiency of dATP to incorporation efficiency of compound for wild type HIV1 reverse transcriptase K65R mutant.

pKd: −log10 of the molar value.

On to `Nc1ncnc2c1ncn2[C@H]1C[C@H](O)[C@@H](COP(=O)(O)OP(=O)(O)OP(=O)(O)O)O1`, for which the figures for the K in assay [1] and in assay [5] were 12.3 s⁻¹ and 4 s⁻¹, respectively. Also, the pKd (commonly −log10 of the Kd, conventionally taken in molar units) was 5.34 in assay [2] and 5.18 in assay [4]. Besides, the values for the Activity in assay [3] and in assay [6] were 0.61 s⁻¹ µM⁻¹ and 2.7 s⁻¹ µM⁻¹, respectively.

In the case of `NC1=Nc2ncnc3c2c(cn3[C@H]2C[C@@H](COP(=O)(O)OP(=O)(O)OP(=O)(O)O)C2)C=C1`, the K in assay [1] came out at 0.16 s⁻¹. Further, the negative-log Kd (pKd) in assay [2] is 4.65. Moreover, the Activity in assay [6] was determined as 0.007 s⁻¹ µM⁻¹. Also, in assay [7], the Ratio turned out to be 386.

As to `Nc1ncnc2c1ncn2[C@@H]1C[C@H](COP(=O)(O)OP(=O)(O)OP(=O)(O)O)[C@H]1F`, in assay [1], the K was found to be 0.13 s⁻¹. The pKd in assay [2] was 4.59. In addition, the Activity in assay [6] is 0.0052 s⁻¹ µM⁻¹. For the same compound, in assay [7], the Ratio turned out to be 519.

In the case of `Nc1ncnc2c1ncn2[C@H]1C[C@@H](OCP(=O)(O)OP(=O)(O)OP(=O)(O)O)C1`, the values for the K in assay [1] and in assay [5] were 1.3 s⁻¹ and 0.07 s⁻¹, respectively. Moreover, the pKd in assay [2] was 5.19; in assay [4], 5.33. Also, the Activity turned out to be 0.015 s⁻¹ µM⁻¹ in assay [3] and 0.21 s⁻¹ µM⁻¹ in assay [6]. Also, the Ratio was 13 in assay [7] and 41 in assay [8].

As for `Nc1ncnc2c1ncn2[C@H]1C[C@@H](COP(=O)(O)OP(=O)(O)OP(=O)(O)O)C1`, the K in assay [1] worked out at 0.23 s⁻¹. This compound gave a negative logarithm of the Kd (pKd) in assay [2] of 4.69. The Activity in assay [6] was 0.011 s⁻¹ µM⁻¹. The Ratio in assay [7] is 245.

In the case of `C[C@H](Cn1cnc2c(N)ncnc21)OCP(=O)(O)OP(=O)(O)OP(=O)(O)O`, the K was found to be 0.79 s⁻¹ in assay [1] and 0.15 s⁻¹ in assay [5]. The results for the negative-log Kd (pKd) in assay [2] and in assay [4] were 4.78 and 4.54, respectively. In addition, the Activity in assay [3] turned out to be 0.005 s⁻¹ µM⁻¹; in assay [6] it was 0.048 s⁻¹ µM⁻¹. For the same compound, the values for the Ratio in assay [7] and in assay [8] were 56 and 122, respectively.
